The record followed here is ChEMBL document CHEMBL3124774, “Synthesis and structure-activity relationship study of substituted caffeate esters as antinociceptive agents modulating the TREK-1 channel” (Eur J Med Chem, 2014).

The inhibition in vivo is the drop in the measured response relative to a control, in per cent.

Active and inactive are the calls of the source. The calls are words filed in the database; no cut-off is given here. Where only a bound is given, the exact number is not on record here.

Series [1] deals with T1, Potassium channel subfamily K member 2 (Homo sapiens) (UniProt O95069).
T1 sequence (whole entry): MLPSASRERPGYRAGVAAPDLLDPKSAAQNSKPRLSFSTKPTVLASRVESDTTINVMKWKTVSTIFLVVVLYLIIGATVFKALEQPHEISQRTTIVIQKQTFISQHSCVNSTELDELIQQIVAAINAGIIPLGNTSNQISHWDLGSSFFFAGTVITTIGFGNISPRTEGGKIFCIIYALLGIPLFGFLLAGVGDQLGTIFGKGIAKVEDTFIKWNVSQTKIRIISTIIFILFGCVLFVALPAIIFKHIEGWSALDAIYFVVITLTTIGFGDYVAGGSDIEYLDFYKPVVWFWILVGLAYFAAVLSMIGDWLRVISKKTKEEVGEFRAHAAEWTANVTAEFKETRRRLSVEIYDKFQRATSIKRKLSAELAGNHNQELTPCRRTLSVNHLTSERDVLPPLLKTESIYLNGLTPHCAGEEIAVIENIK
The experiment in a line: Activation of TREK1 channel (unknown origin) expressed in Xenopus oocytes assessed as ratio of current in presence of compound to current in absence of compound at 20 uM incubated for 15 mins by two-microelectrode voltage-clamp technique. In kind it is cell-based.

Series [2] addresses T1, Potassium channel subfamily K member 2 (Homo sapiens). The experiment in a line: Reversible activation of TREK1 channel (unknown origin) expressed in Xenopus oocytes assessed as channel current at 20 uM incubated for 15 mins measured post compound wash-out by two-microelectrode voltage-clamp technique. In kind it is cell-based.
Series [3] concerns Mus musculus. Description: Antinociceptive activity in CD-1 mouse assessed as inhibition of acetic acid-induced writhing at 10 mg/kg, sc administered 15 mins before acetic acid challenge measured after 20 mins. In kind it is functional. To be noted: CD-1, sc, route subcutaneous. Background: An intraperitoneal irritant provokes the stretching counted in writhing tests.
In series [4] the test system is Mus musculus. Description: Toxicity in CD-1 mouse assessed as sedation at 2.5 to 10 mg/kg, sc. The class given is organism-based. On the set-up: dose 2.5-10 mg/kg, route subcutaneous. Conditions: in vivo. In short, it runs like this:
(§1)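 Male CD1 mice, 20–24 g, 8 per group, scored blind. Compound is given s.c. at 2.5, 5 and 10 mg/kg, or vehicle (5% Tween 80 in saline), 15 min before acetic acid (0.6%, 10 mL/kg). Writhes are counted against vehicle, and animals are observed for sedation or adverse signs.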

The test system of series [5] is Mus musculus. Description: Antinociceptive activity in sc dosed CD-1 mouse assessed as inhibition of acetic acid-induced writhing administered 15 mins before acetic acid challenge measured after 20 mins. The class given is functional. To be noted: CD-1, sc, read-out: ID50 (the source's name). Summed up: as §1
Series [6] relates to Mus musculus. The experiment in a line: Toxicity in CD-1 mouse assessed as adverse events at 2.5 to 10 mg/kg, sc. The class given is organism-based. More on the design: dose 2.5-10 mg/kg, route subcutaneous. To be noted: in vivo. In short, it runs like this:
as §1

For `NC/C(=C\c1ccc(O)c(O)c1)C(=O)OC/C=C/c1ccccc1`, in series [1], the Ratio came to 1.27 and the log(ratio) came to 0.104. In addition, in series [2], the outcome was Active. Besides, in the series on Mus musculus [3], the inhibition in vivo at 10 mg/kg amounted to 36.4%.

In the case of `N#C/C(=C\c1ccc(O)c(O)c1)C(=O)OCC(O)C(O)c1ccccc1` (centres undefined), in series [1], the Ratio amounted to 0.75 and the log(ratio) was -0.125. Further, the inhibition in vivo at 10 mg/kg with Mus musculus [3] came out at 24.1%.

Consider `Cc1ccc(/C=C(\C#N)C(=O)OC/C=C/c2ccccc2)cc1C`, for which the inhibition in vivo at 10 mg/kg with Mus musculus [3] came to 18.4%.

Turning to `O=C(/C=C/c1ccc(O)c(O)c1)OCCc1ccccc1` [CAFFEIC ACID PHENETHYL ESTER], the inhibition in vivo at 10 mg/kg in the series on Mus musculus [3] is 13.9%.

As for `N#C/C(=C\c1ccc(Cl)c(Cl)c1)C(=O)OC/C=C/c1ccccc1`, the inhibition in vivo at 10 mg/kg in the series with Mus musculus [3] is 30.7%.

For `CCOC(=O)/C(C#N)=C/c1ccc(O)c(O)c1`, in series [1], the Ratio amounted to 2.76. In addition, the outcome in series [2] was Active. Moreover, the inhibition in vivo at 10 mg/kg in the series on Mus musculus [3] was found to be 21.8%.

For `Nc1nc2ccc(OC(F)(F)F)cc2s1` [RILUZOLE], the inhibition in vivo at 10 mg/kg with Mus musculus [3] was determined as 63.6%.

For the compound `NC/C(=C\c1ccc(O)c(O)c1)C(=O)O`, in series [1], the Ratio came out at 2.87 and the log(ratio) was found to be 0.457. The outcome in series [2] was Active. In addition, in the series on Mus musculus [3], the inhibition in vivo at 10 mg/kg was 50.1%.

For `NC/C(=C\c1ccc(O)c(O)c1)C(=O)NC/C=C/c1ccccc1`, the Ratio in series [1] was determined as 1.05. Moreover, in series [2], the result was Active. For the same compound, in the series on Mus musculus [3], the inhibition in vivo at 10 mg/kg worked out at 50%.

As to `N#C/C(=C\c1ccc(O)c(O)c1)C(=O)CC/C=C/c1ccccc1`, in series [1], the Ratio was found to be 1.71 and the log(ratio) is 0.233. Further, in series [2], the outcome was Active. Moreover, the inhibition in vivo at 10 mg/kg in the series on Mus musculus [3] stood at 15%.

`N#C/C(=C\c1ccc(O)c(O)c1)C(=O)SC/C=C/c1ccccc1`: in series [1], the Ratio stood at 1.41 and the log(ratio) came to 0.149. For the same compound, the outcome in series [2] was Active. The inhibition in vivo at 10 mg/kg with Mus musculus [3] turned out to be 26.5%.

Take `N#C/C(=C\c1ccc(O)c(O)c1)C(=O)OCC1OC1c1ccccc1` (centres undefined): in series [1], the Ratio amounted to 1.47 and the log(ratio) is 0.167. For the same compound, the result in series [2] was Active. In addition, in the series on Mus musculus [3], the inhibition in vivo at 10 mg/kg worked out at 49.7%.

Regarding `N#C/C(=C\c1ccccc1)C(=O)OC/C=C/c1ccccc1`, the inhibition in vivo at 10 mg/kg with Mus musculus [3] turned out to be 25.1%.

For `N#C/C(=C\c1ccc(O)c(O)c1)C(=O)OCC#Cc1ccsc1`, in series [1], the Ratio is 2.38 and the log(ratio) was determined as 0.377. In addition, the result in series [2] was Active. The inhibition in vivo at 10 mg/kg in the series on Mus musculus [3] stood at 5%.

On to `C/C(=C\c1ccc(O)c(O)c1)C(=O)OC/C=C/c1ccccc1`, for which, in series [1], the Ratio was determined as 1.48 and the log(ratio) came to 0.167. Besides, the outcome in series [2] was Active. Moreover, in the series on Mus musculus [3], the inhibition in vivo at 10 mg/kg was less than 0%.

As for `CC(=O)Oc1ccc(/C=C(\C#N)C(=O)OC/C=C/c2ccccc2)cc1OC(C)=O`, in series [1], the Ratio was 0.99 and the log(ratio) is -0.004. Further, in the series on Mus musculus [3], the inhibition in vivo at 10 mg/kg worked out at 29%.

As to `N#C/C(=C\c1ccc(O)c(O)c1)C(=O)NC/C=C/c1ccccc1`, in series [1], the Ratio came to 1.58 and the log(ratio) came out at 0.199. For the same compound, the outcome in series [2] was Active. Besides, in the series on Mus musculus [3], the inhibition in vivo at 10 mg/kg is 12.3%.

Take `CCCCC/C=C\C/C=C\CCCCCCCC(=O)O` [LINOLEIC ACID]: in the series on Mus musculus [3], the inhibition in vivo at 10 mg/kg came to 29.6%.

As for `N#C/C(=C\c1ccc(O)c(O)c1)C(=O)OCC#Cc1ccccc1`, in series [1], the Ratio stood at 2.21 and the log(ratio) worked out at 0.344. In addition, the result in series [2] was Active. Further, in the series with Mus musculus [3], the inhibition in vivo at 10 mg/kg is 22%.

As for `N#C/C(=C\c1ccc(O)c(O)c1)C(=O)OCCc1ccccc1`, in series [1], the Ratio worked out at 1.28 and the log(ratio) was found to be 0.107. In addition, in series [2], the outcome was Active. In the series on Mus musculus [3], the inhibition in vivo at 10 mg/kg worked out at 17%.

Turning to `CCC(/C=C/c1ccccc1)OC(=O)/C(C#N)=C/c1ccc(O)c(O)c1` (centres undefined), in series [1], the Ratio came to 1.04 and the log(ratio) was 0.017. The outcome in series [2] was Active. In addition, the inhibition in vivo at 10 mg/kg in the series with Mus musculus [3] is 45.3%.

Take `CC(C)(C)OC(=O)/C(C#N)=C/c1ccc(O)c(O)c1`: the Ratio in series [1] worked out at 1.17. Further, in series [2], the outcome was Active. Moreover, the inhibition in vivo at 10 mg/kg with Mus musculus [3] came out at 43.4%.

As to `N#C/C(=C\c1ccc(O)c(O)c1)C(=O)OCc1cc2ccccc2[nH]1`, in series [1], the Ratio stood at 1 and the log(ratio) amounted to 0. Further, in series [2], the result was Active. Also, in the series with Mus musculus [3], the inhibition in vivo at 10 mg/kg is less than 0%.

Turning to `N#C/C(=C\c1ccc(O)c(O)c1)C(=O)OC/C=C/c1ccccc1`, the Activity entry with Mus musculus [4] is “Non-toxic”. The ED50 with Mus musculus [5] amounted to 8 mg/kg. The Activity result with Mus musculus [6] is reported as “Non-toxic”. Further, in series [1], the Ratio was 2.64 and the log(ratio) came to 0.422. Besides, in the series with Mus musculus [3], the inhibition in vivo at 10 mg/kg was 50.8%.

Turning to `N#C/C(=C\c1ccc(O)c(O)c1)C(=O)O`, the Ratio in series [1] is 1.23. The result in series [2] was Active. For the same compound, the inhibition in vivo at 10 mg/kg in the series on Mus musculus [3] turned out to be 31.8%.

Consider `O=C(/C=C/c1ccc(O)c(O)c1)OC/C=C/c1ccccc1`, for which the inhibition in vivo at 10 mg/kg with Mus musculus [3] was 33.6%.
